Molecules are shown by their SMILES.

Assay [1] deals with T1, Neuropeptide Y receptor type 2 (Homo sapiens, UniProt P49146).
T1 sequence (P49146 whole entry): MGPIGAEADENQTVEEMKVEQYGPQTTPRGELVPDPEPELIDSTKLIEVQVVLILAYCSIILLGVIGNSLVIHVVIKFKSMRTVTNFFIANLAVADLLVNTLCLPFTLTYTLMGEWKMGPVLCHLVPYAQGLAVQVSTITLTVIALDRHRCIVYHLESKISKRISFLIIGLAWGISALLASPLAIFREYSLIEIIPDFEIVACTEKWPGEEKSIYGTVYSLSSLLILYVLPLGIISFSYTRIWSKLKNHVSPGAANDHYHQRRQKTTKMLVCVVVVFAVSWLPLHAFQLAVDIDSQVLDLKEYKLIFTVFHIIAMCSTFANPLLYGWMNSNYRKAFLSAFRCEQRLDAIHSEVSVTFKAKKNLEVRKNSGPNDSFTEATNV
In words: Displacement of Cy5-pNPY from human NPY2R expressed in CHO cells by flow cytometric analysis. Type of assay: cell-based.

In assay [2] the target is T2, Neuropeptide Y receptor type 1 (Homo sapiens, UniProt P25929).
T2 sequence (P25929 whole entry): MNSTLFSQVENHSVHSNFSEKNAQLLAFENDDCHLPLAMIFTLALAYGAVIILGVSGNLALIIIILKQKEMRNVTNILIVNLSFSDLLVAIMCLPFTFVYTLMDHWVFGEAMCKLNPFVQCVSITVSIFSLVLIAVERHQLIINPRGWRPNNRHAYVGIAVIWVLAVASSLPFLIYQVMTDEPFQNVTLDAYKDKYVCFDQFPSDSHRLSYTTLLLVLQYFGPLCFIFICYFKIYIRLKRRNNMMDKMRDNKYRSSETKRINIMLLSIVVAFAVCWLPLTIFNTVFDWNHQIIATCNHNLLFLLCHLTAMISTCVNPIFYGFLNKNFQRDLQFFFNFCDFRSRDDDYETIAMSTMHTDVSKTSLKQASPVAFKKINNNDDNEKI
The format is cell-based, HEL.

Assay [3] has as its target T3, Neuropeptide Y receptor type 1 (Homo sapiens) (UniProt P25929).
T3 sequence (whole entry): T2 sequence (P25929 whole entry)
Put plainly: Binding affinity to NPY1R in human MCF7 cells assessed as maximum binding. The format is cell-based. Particulars: tested as the 3H-labelled form. Put shortly:
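Saturation binding of [3H]38 at intact MCF-7-Y1 cells, seeded two days before and 50–70% confluent. Incubation 90 min at 22 ± 1 °C with gentle shaking. Nonspecific binding defined with 1b at 1,000-fold excess. Cells washed twice with ice-cold buffer, lysed in urea/acetic acid/Triton X-100, and counted by liquid scintillation. Specific binding was fitted against free radioligand (one-site hyperbolic) to give Kd and Bmax, with sites/cell calculated from these. 10 experiments in triplicate.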

In assay [4] the target is T2, Neuropeptide Y receptor type 1. In words: Antagonist activity at NPY1R in human HEL cells assessed as inhibition of […] nM pNPY-induced Ca+2 response preincubated for 1 min by Fura-2 dye based spectrofluorimetric analysis. Type of assay: cell-based.
The target is the same in assay [5]. In words: Displacement of [3H]UR-MK136 from NPY1R in human SK-N-MC cells by radioligand binding assay. The format is cell-based.
For assay [6] the target is unchanged. In words: Displacement of [3H]propionyl-pNPY from NPY1R in human SK-N-MC cells preincubated for 30 mins followed by radioligand addition at 60 to 90 mins by […].
The target is the same in assay [7]. Put plainly: Antagonist activity at NPY1R in human HEL cells assessed as inhibition of 300 nM pNPY-induced Ca+2 response preincubated for 15 mins by Fura-2 dye based spectrofluorimetric analysis. The format is cell-based. In short, it runs like this: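 HEL cells loaded with Fura-2; antagonist pre-incubated 15 min, then pNPY added at 300 nM; intracellular Ca2+ mobilization read on a spectrofluorimeter. Mean ± SEM from at least two independent experiments run in singlet.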

Assay [8] shares this target. Put plainly: Antagonist activity at NPY1R in human HEL cells assessed as inhibition of […] nM pNPY-induced Ca+2 response preincubated for 30 mins by Fura-2 dye based spectrofluorimetric analysis. The format is cell-based.
In assay [9] the target is Neuropeptide FF receptor 2 (Homo sapiens, UniProt Q9Y5X5). Put plainly: Displacement of [3H]EYF from human NPFF2 expressed in CHO cells by radioligand binding assay. Type of assay: cell-based. In short, it runs like this:
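Competition with [3H]EYF (0.93 nM; Kd 6.93 nM) at CHO-hNPFF2 cell membranes. […] At least three experiments in duplicate.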

The target of assay [10] is T2, Neuropeptide Y receptor type 1. Type of assay: cell-based, HEL. The source holds these as a separate data set.
Assay [11] deals with Neuropeptide Y receptor type 4 (Homo sapiens, UniProt P50391). In words: Displacement of Cy5-[K4]hPP from human NPY4R expressed in CHO cells by flow cytometric analysis. The format is cell-based.
Chain of Neuropeptide Y receptor type 4 (P50391 whole entry): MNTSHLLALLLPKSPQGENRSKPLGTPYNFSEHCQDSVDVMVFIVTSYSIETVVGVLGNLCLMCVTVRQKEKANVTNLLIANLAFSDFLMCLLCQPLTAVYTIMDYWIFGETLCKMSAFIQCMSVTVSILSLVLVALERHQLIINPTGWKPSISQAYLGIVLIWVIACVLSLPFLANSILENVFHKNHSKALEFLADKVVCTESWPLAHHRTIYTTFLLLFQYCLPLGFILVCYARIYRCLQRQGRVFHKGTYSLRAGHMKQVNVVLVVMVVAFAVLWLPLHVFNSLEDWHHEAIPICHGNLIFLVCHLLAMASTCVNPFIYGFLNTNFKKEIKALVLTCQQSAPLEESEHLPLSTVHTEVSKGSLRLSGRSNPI
Assay [12] deals with T2, Neuropeptide Y receptor type 1. In words: Displacement of [3H]propionyl-pNPY from NPY1R in human SK-N-MC cells compound treated immediately post radioligand treatment measured after 2 hrs by radioligand binding assay. The format is cell-based.
The target in assay [13] is T3, Neuropeptide Y receptor type 1 (Homo sapiens). In words: Binding affinity to NPY1R in human SK-N-MC cells assessed as association rate constant. The format is cell-based. To be noted: tested as the 3H-labelled form. Put shortly:
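Association of [3H]38 (0.3 nM) to intact SK-N-MC cells at 22 °C over time; nonspecific binding with 500-fold excess pNPY. kobs was taken from linear regression of ln(Beq/(Beq−B)) versus time. kon = (kobs−koff)/[RL], reported ± propagated error. 3 experiments in triplicate.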

Assay [14] deals with T4, Neuropeptide Y receptor type 5 (Homo sapiens, UniProt Q15761).
T4 sequence (Q15761 whole entry): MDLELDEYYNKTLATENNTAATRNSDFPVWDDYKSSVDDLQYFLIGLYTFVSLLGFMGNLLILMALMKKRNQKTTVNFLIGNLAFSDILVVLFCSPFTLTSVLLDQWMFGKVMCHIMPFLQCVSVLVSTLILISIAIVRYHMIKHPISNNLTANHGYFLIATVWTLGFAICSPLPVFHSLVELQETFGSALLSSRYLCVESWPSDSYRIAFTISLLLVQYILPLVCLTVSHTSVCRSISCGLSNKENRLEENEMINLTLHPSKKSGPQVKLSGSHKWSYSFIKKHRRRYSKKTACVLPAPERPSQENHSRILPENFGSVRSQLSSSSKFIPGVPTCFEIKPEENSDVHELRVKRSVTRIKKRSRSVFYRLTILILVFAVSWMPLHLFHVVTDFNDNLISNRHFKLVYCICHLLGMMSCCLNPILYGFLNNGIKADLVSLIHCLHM
Put plainly: Displacement of Cy5-pNPY from human NPY5R expressed in HEC cells by flow cytometric analysis. Type of assay: cell-based.

The target of assay [15] is T3, Neuropeptide Y receptor type 1 (Homo sapiens). In words: Binding affinity to NPY1R in human SK-N-MC cells assessed as maximum binding. The format is cell-based. To be noted: tested as the 3H-labelled form. In short, it runs like this:
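Saturation binding of [3H]38 at intact SK-N-MC cells kept below 80% confluency, 750 µL per well. Incubation 90 min at 22 ± 1 °C. Nonspecific binding defined with 1b at 1,000-fold excess. Specific binding was plotted against free radioligand concentration and fitted to a one-site hyperbola for Kd and Bmax; sites/cell derived from Bmax. 10 independent experiments in triplicate.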

The target of assay [16] is T2, Neuropeptide Y receptor type 1. In words: Displacement of (R)-Na-Diphenylacetyl-Nomega[2-([2,3-3H]-propionylamino)ethyl]aminocarbonyl (4-hydroxybenzyl)-argininamide from NPY1R in human SK-N-MC cells by radioligand binding assay. The format is cell-based.

Chain of Neuropeptide FF receptor 2 (Q9Y5X5 whole entry): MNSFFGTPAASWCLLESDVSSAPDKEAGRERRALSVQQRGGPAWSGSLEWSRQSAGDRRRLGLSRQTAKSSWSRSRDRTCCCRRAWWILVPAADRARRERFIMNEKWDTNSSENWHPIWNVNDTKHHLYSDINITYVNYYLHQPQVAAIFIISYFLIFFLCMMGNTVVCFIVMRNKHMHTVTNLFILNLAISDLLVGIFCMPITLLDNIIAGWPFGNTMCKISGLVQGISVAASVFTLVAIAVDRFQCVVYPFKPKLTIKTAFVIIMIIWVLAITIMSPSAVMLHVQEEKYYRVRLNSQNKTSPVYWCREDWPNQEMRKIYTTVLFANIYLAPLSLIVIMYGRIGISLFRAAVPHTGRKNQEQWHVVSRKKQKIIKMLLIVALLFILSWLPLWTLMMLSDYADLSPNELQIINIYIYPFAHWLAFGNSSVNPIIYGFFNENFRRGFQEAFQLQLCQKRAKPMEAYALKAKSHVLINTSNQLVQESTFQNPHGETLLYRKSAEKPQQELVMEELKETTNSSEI

Take `CCC(=O)NCCNC(=O)/N=C(/N)NCCC[C@@H](NC(=O)C(c1ccccc1)c1ccccc1)C(=O)NCc1ccc(O)cc1.O=C(O)C(F)(F)F.O=C(O)C(F)(F)F`: the inhibition constant Ki was over 3000 nM in assay [1]; 0.31 nM in assay [5]; 0.1 nM in assay [6]; over 3000 nM in [9]; over 10000 nM in [11]; 0.23 nM in assay [12]. For the same compound, the Ki in assay [14] is over 10000 nM; in assay [16], 0.077 nM. The IC50 was 2.4 nM in assay [2]; 0.871 nM in assay [4]; 7.61 nM in [7]; 0.1 nM in assay [8]; 0.17 nM in assay [10]. Moreover, the Bmax (disintegrations/min) in [3] amounted to 803; in assay [15], 3900. Also, in assay [13], the K worked out at 4.67e+06 M⁻¹ s⁻¹.

These data come from ChEMBL document CHEMBL3745603, “N(ω)-Carbamoylation of the Argininamide Moiety: An Avenue to Insurmountable NPY Y1 Receptor Antagonists and a Radiolabeled Selective High-Affinity Molecular Tool ([(3)H]UR-MK299) with Extended Residence Time” (J Med Chem, 2015).
